In article PMC3248652 (International Journal of Biological Sciences, 2011):
“Also recorded” adds a separate entry of the source. Read-outs that look alike come from different tables or passages of the source. Non-standard residues stand in square brackets, D forms with d.

Tests used:
[1] = test system: ERK activation (activated human T cells); experiment: CXCL12-induced ERK phosphorylation; assay type: cell-based
Outline: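 About 10 million activated T cells per 0.5 ml per treatment, pretreated with test compound (20µM) for 30 min at 37°C. CXCL12 was then added to 10nM final. Cells were washed, harvested and lysed in RIPA buffer with protease and phosphatase inhibitors at 1, 3 and 10 min. Protein was measured by Bradford. 30μg lysate was run on 4-20% SDS-PAGE, blotted to nitrocellulose, and phospho-ERK detected by ECL.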

[2] = test system: CXCR4 mediated HIV viral entry; details: ref [19]; cited from earlier work
glioma cell invasion = details: ref [6]; cited from earlier work
breast carcinoma = details: ref [20]; cited from earlier work
pancreatic carcinoma = details: ref [21]; cited from earlier work
[3] = ref [22]; cited from earlier work
CXCR4 [4] = details: ref [15]; cited from earlier work
GHS-R = details: cited from earlier work
[5] = test system: CXCR4 (GHOST-CXCR4 cells); experiment: Fluorokine; assay type: binding
[6] = test system: CXCR4 (primary human T cells); experiment: CXCL12-induced intracellular calcium mobilization in primary human T cells; assay type: cell-based; details: Fura-2AM, CXCL12 10nM
Outline: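 Human T cells were enriched from Ficoll-isolated PBMCs on T-cell enrichment columns, loaded with Fura-2-AM, and washed. They were then pretreated 20 min with the test compound at various concentrations. CXCL12 was added to 10nM final. Ca++ release was monitored in a luminescence spectrometer (ex 340 and 380 nm, em 510 nm) and expressed as the 340/380 ratio. At least three experiments were run.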

[7] = test system: CXCR4 (primary human T cells); experiment: CXCL12-induced T cell Transwell chemotaxis; assay type: cell-based; details: CXCL12 10nM, 5 h 37°C, mean ±SEM of three experiments
HIV1-IIIB (CXCR4 tropic) = experiment: HIV1-IIIB propagation in activated PBMCs; assay type: cell-based, HIV-1; details: activated human PBMCs
Outline: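 PBMCs were activated 3 days with PHA 5μg/ml and IL-2 10 units/ml, then washed into cRPMI at 10^6/ml. Cells were pretreated 30 min at 37°C with the test compound and infected with HIV1-IIIB (10ng/ml p24) for 3 h. Cells were washed, replated at 500,000/ml in triplicate, and compound re-added. Supernatant p24 was measured by ELISA on days 3, 6 and 9 and expressed as % of virus-only control. Three donors were used.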

CXCR4 [8] = experiment: CXCR4 binding and activity, overall statement; assay type: cell-based, human; details: T cells and PBMCs; summary statement
obese mice = details: ref [24], cited from earlier work
[9] = obese mice, repeated administration

Compound: c1cc(CN2CCCNCCNCCCNCC2)ccc1CN1CCCNCCNCCCNCC1 [AMD3100]
- block of ERK activation after CXCL12 treatment ([1]; activated human T cells, 10^-6M AMD3100, data not shown): 80%
- effect on CXCR4 mediated HIV viral entry [2]: block CXCR4 mediated HIV viral entry
- effect on glioma cell invasion (glioma cell invasion): blocks glioma cell invasion
- effect on metastasis of breast carcinoma (breast carcinoma): blocks
- effect on metastasis of pancreatic carcinoma (pancreatic carcinoma): blocks
- effect on allergy and collagen induced arthritis [3]: decreases allergy and collagen induced arthritis
- CXCR4 blocking (CXCR4 [4]): potent CXCR4 [15] blocking agent

Compound: H-H[dW]AW[dF]K-NH2 [GHRP-6]
- activity at GHS-R (GHS-R; ref [9]): GHS-R agonist

Compound: H-H[dW][dK]W[dF]K-NH2 [DLS]
- effect on chemokine ligand binding ([5]; 1/4/16 μg DLS, 30 min 37°C, flow cytometry MFI): blocks chemokine ligand binding to receptor-positive cells
- amount required for the observed inhibition of CXCL12 binding ([5]; GHOST-CXCR4 cells, flow cytometry, AMD3100 data not shown): microgram quantities
- effect on CXCL12-induced calcium flux [6]: markedly inhibited in a dose dependent fashion; also recorded: partially inhibits CXCL12-induced Ca++ release; also recorded: modest inhibition of calcium mobilization
- effect on CXCL12-induced T cell migration [7]: marked dose dependent inhibition; also recorded: inhibits CXCL12 induced activated T cell chemotaxis
- effect on ERK activation in response to CXCL12 ([1]; DLS 20μM, 30 min 37°C, CXCL12 10nM, Western blot): very modestly blocks ERK activation
- effect on CXCR4-mediated HIV-1 entry and propagation (HIV1-IIIB (CXCR4 tropic)): partially blocks CXCR4-mediated HIV-1 entry and propagation
- effect on CXCL12 binding and activity through CXCR4 (CXCR4 [8]): block CXCL12 binding and activity through CXCR4; also recorded: modestly inhibit the binding and activity of CXCR4 receptor in human T cells
- activity at GHS-R (GHS-R; ref [8], [9]): selective GHS-R antagonist
- body weight (obese mice; [9]): reduce body weight in obese mice
- glycemic control and insulin resistance (obese mice; [9]): improve their glycemic control and insulin resistance
- muscle mass (obese mice; obese mice): without affecting the muscle mass
- size of abdominal fat pads (obese mice; obese mice): reduced the size of abdominal fat pads
- adverse side effects (obese mice; rodent models): without any adverse side effects
